Results as given in ChEMBL document CHEMBL1149381, “New arylthioindoles: potent inhibitors of tubulin polymerization. 2. Structure-activity relationships and molecular modeling studies” (J Med Chem, 2006).
Activity calls are given as the source filed them. The rule behind the calls is not given here.

Experiments:
MCF7 = assay: Inhibition of growth of MCF7 cells; assay type: functional, cell-based; details: Homo sapiens
Tubulin = assay: Inhibition of tubulin polymerization; assay type: functional, Homo sapiens
Summary of the method: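 Tubulin 10 µM in 0.8 M monosodium glutamate (pH 6.6), preincubated 15 min at 30 °C with varying drug, chilled on ice, then GTP added to 0.4 mM. Turbidity followed at 350 nm for 20 min at 30 °C. Extent of assembly measured and IC50 derived.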

Tubulin (Homo sapiens) = Tubulin (Homo sapiens) (UniProt P68371+Q9H4B7+P0DPH7+P68366+Q13509+Q71U36+P04350+Q3ZCM7+P07437+P68363+Q9BQE3+Q6PEY2+Q13885+Q9BVA1+Q9BUF5); assay: Displacement of [3H]colchicine from tubulin; assay type: protein-complex assay; details: concentration not given here
Summary of the method: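 [3H]Colchicine 5.0 µM with 1.0 µM tubulin and 5.0 µM inhibitor, incubated 10 min at 37 °C. Result given as % inhibition of colchicine binding.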

SCLC = assay: Inhibition of growth of SCLC cells; assay type: functional, cell-based; details: Homo sapiens
[1] = molecular target: Heat shock protein HSP 90-alpha (Homo sapiens) (UniProt P07900); assay: Binding affinity to Hsp90-alpha by fluorescent polarization assay
Summary of the method: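 Fluorescence polarization competition with recombinant Hsp90α (30 nM) and GM-BODIPY (fluorescent geldanamycin, 5 nM) in 20 mM K-HEPES pH 7.3, 50 mM KCl, 5 mM MgCl2, 20 mM Na2MoO4, 0.01% NP40, 0.1 mg/mL bovine gamma globulin, 2 mM DTT. Shaken 24 h at 4 °C, mP read. EC50 = competitor concentration displacing 50% of probe.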

Structure (SMILES)	IC50 (MCF7)	IC50 (Tubulin)	inhibition (Tubulin (Homo sapiens))	Activity [1]	IC50 (SCLC)
COC(=O)c1[nH]c2cc(OC)c(OC)cc2c1Sc1cc(OC)c(OC)c(OC)c1	1600 nM	> 40 µM			
CCOC(=O)c1[nH]c2cc(OC)c(OC)cc2c1Sc1ccccc1	> 2500 nM	14 µM			
CCOC(=O)c1[nH]c2ccc(OC)cc2c1Sc1cccc(OC)c1	280 nM	3.1 µM	39%		584 nM
COC(=O)c1[nH]c2ccc(Cl)cc2c1Sc1ccccc1OC	1300 nM	4.2 µM	34%		7000 nM
CC(C)OC(=O)c1[nH]c2ccccc2c1Sc1ccccc1	> 2500 nM	18 µM			
CC(C)(C)OC(=O)c1[nH]c2ccccc2c1Sc1ccccc1	> 2500 nM	> 40 µM			
COC(=O)c1[nH]c2cc(OC)ccc2c1Sc1ccccc1	> 2500 nM	> 40 µM			
COC(=O)c1[nH]c2cccc(OC)c2c1Sc1ccccc1	> 2500 nM	> 40 µM			
CCCOC(=O)c1[nH]c2ccccc2c1Sc1ccccc1	> 2500 nM	> 40 µM			
COC(=O)c1[nH]c2ccc(Cl)cc2c1Sc1cccc(OC)c1	330 nM	1.8 µM	53%		3200 nM
CCC(C)OC(=O)c1[nH]c2ccccc2c1Sc1ccccc1 (centres undefined)	> 2500 nM	> 40 µM			
COC(=O)c1[nH]c2ccc(Cl)cc2c1S(=O)(=O)c1ccc(OC)cc1	> 2500 nM	> 40 µM			
CCOC(=O)c1[nH]c2ccccc2c1Sc1ccc(OC)cc1	> 2500 nM	> 40 µM			> 10000 nM

Second part, led by results:

IC50 (MCF7)	IC50 (Tubulin)	inhibition (Tubulin (Homo sapiens))	Activity [1]	Structure (SMILES)	IC50 (SCLC)
> 2500 nM	12 µM			CCOC(=O)c1[nH]c2ccccc2c1Sc1ccccc1OC	
120 nM	4.5 µM	32%		COC(=O)c1[nH]c2ccc([N+](=O)[O-])cc2c1Sc1cc(OC)c(OC)c(OC)c1	
> 2500 nM	> 40 µM			COC(=O)c1[nH]c2ccc(OC)cc2c1S(=O)(=O)c1ccccc1	
> 2500 nM	> 40 µM			COC(=O)c1[nH]c2ccc(Cl)cc2c1S(=O)(=O)c1ccccc1OC	
350 nM	16 µM			CCOC(=O)c1[nH]c2ccc(OC)cc2c1Sc1ccccc1OC	2200 nM
> 2500 nM	> 40 µM			CCOC(=O)c1[nH]c2ccc(OC)cc2c1Sc1ccc(OC)cc1	> 10000 nM
> 2500 nM	31 µM			COC(=O)c1[nH]c2ccc(Cl)cc2c1S(=O)(=O)c1cccc(OC)c1	> 10000 nM
34 nM	2.2 µM	82%		COC(=O)c1[nH]c2ccc(Cl)cc2c1Sc1cc(OC)cc(OC)c1	18 nM
		51%		CCOC(=O)c1[nH]c2ccccc2c1Sc1cc(OC)c(OC)c(OC)c1	
150 nM	2.9 µM	48%		CCOC(=O)c1[nH]c2ccccc2c1Sc1cccc(OC)c1	585 nM
> 2500 nM	> 40 µM			CCCCOC(=O)c1[nH]c2ccccc2c1Sc1ccccc1	
> 2500 nM	> 40 µM			CC(C)CCOC(=O)c1[nH]c2ccccc2c1Sc1ccccc1	
> 2500 nM	> 40 µM			CCOC(=O)c1[nH]c2cc(OC)c(OC)cc2c1S(=O)(=O)c1ccccc1	
		57%	inactive	COC(=O)c1[nH]c2ccc(Cl)cc2c1Sc1cc(OC)c(OC)c(OC)c1	
> 2500 nM	> 40 µM			O=C(OCc1ccccc1)c1[nH]c2ccccc2c1Sc1ccccc1	
1000 nM	22 µM			CCOC(=O)c1[nH]c2cc(OC)c(OC)cc2c1Sc1cc(OC)c(OC)c(OC)c1	
46 nM	2.4 µM	71%		CCOC(=O)c1[nH]c2ccc(OC)cc2c1Sc1cc(OC)c(OC)c(OC)c1	
110 nM	2.2 µM	53%		CCOC(=O)c1[nH]c2ccc(Cl)cc2c1Sc1cc(OC)c(OC)c(OC)c1	93 nM
